{"source": "ChEMBL document CHEMBL4311977", "about": "“Design and synthesis of parthenolide and 5-fluorouracil conjugates as potential anticancer agents against drug resistant hepatocellular carcinoma” (Eur J Med Chem, 2019)", "key": {"Bel7402/5-FU [1]": {"system": "Bel7402/5-FU", "experiment": "Induction of apoptosis in human Bel7402/5-FU assessed as early apoptotic cells at 1 uM incubated for 48 hrs by annexinV-FITC/propidium iodide staining based flow cytometry (reference value: 20.1 to 20.3 %)"}, "Bel7402/5-FU [2]": {"system": "Bel7402/5-FU", "experiment": "Induction of apoptosis in human Bel7402/5-FU assessed as early apoptotic cells at 5 uM incubated for 48 hrs by annexinV-FITC/propidium iodide staining based flow cytometry (reference value: 20.1 %)"}, "Bel7402/5-FU [3]": {"system": "Bel7402/5-FU", "experiment": "Induction of apoptosis in human Bel7402/5-FU assessed as early apoptotic cells at 2.5 uM incubated for 48 hrs by annexinV-FITC/propidium iodide staining based flow cytometry (reference value: 20.1 to 20.3 %)"}, "Bel7402/5-FU [4]": {"system": "Bel7402/5-FU", "experiment": "Potency index, ratio of parthenolide IC50 to compound IC50 for antiproliferative activity against human Bel7402/5-FU cells", "format": "functional"}, "Bel7402/5-FU [5]": {"system": "Bel7402/5-FU", "experiment": "Induction of apoptosis in human Bel7402/5-FU assessed as apoptotic cells at 2.5 uM incubated for 48 hrs by annexinV-FITC/propidium iodide staining based flow cytometry (reference value: 3.37 +/- 0.47 %)"}, "Bel-7402": {"system": "Bel-7402", "experiment": "Antiproliferative activity against human Bel7402 incubated for 72 hrs by MTT assay", "format": "functional, cell-based", "conditions": "Bel-7402, 72 h", "procedure,_shortened": "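Bel-7402 and its 5-FU-resistant subline were kept in RPMI-1640 with 10% FBS and 1% penicillin/streptomycin at 37 °C under 5% CO2. Cells were seeded at 5000 per well and left for 12 h, then exposed to a concentration series for 72 h. MTT stock (5 mg/mL) was added for 4 h and the product dissolved in DMSO. OD was read at 570 nm and IC50 obtained by curve fitting.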"}, "Bel7402/5-FU [6]": {"system": "Bel7402/5-FU", "experiment": "Down regulation of Pgp expression in human Bel7402/5-FU cells at 0.5 uM incubated for 24 hrs by flow cytometry"}, "[7]": {"experiment": "Therapeutic index, ratio of IC50 for mouse 3T3 cells to IC50 for human Bel7402/5-FU cells", "format": "toxicity", "conditions": "mouse 3T3 cells versus human Bel7402/5-FU cells, read-out: TI"}, "Bel7402/5-FU [8]": {"system": "Bel7402/5-FU", "experiment": "Induction of apoptosis in human Bel7402/5-FU cells assessed as downregulation of Bcl-2 expression at 0.5 to 5 uM incubated for 24 hrs by Western blot analysis", "format": "functional, cell-based", "procedure,_shortened": "(§1)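 Bel-7402/5-FU cells were seeded at 5 × 10⁵ per well and left 12 h, then treated with four concentrations (0.5, 1, 2, 5) for 24 h. Cells were PBS-washed and lysed in RIPA on ice for 30 min, then denatured at 100 °C for 5 min. Lysates went through SDS-PAGE and PVDF transfer, 5% milk blocking for 1 h at room temperature, primary antibodies, and HRP secondary for 2 h at room temperature.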"}, "Bel7402/5-FU [9]": {"system": "Bel7402/5-FU", "experiment": "Induction of apoptosis in human Bel7402/5-FU assessed as viable cells at 1 uM incubated for 48 hrs by annexinV-FITC/propidium iodide staining based flow cytometry (reference value: 96.9 to 97.1 %)"}, "NIH3T3": {"system": "NIH3T3", "experiment": "Cytotoxicity against mouse 3T3 cells", "format": "cell-based"}, "Bel7402/5-FU [10]": {"system": "Bel7402/5-FU", "experiment": "Down regulation of ABCC1 expression in human Bel7402/5-FU cells incubated for 24 hrs by western blot analysis", "format": "functional, cell-based", "procedure,_shortened": "as §1"}, "Bel7402/5-FU [11]": {"system": "Bel7402/5-FU", "experiment": "Down regulation of ABCG2 expression in human Bel7402/5-FU cells incubated for 24 hrs by western blot analysis", "format": "functional, cell-based", "procedure,_shortened": "as §1"}, "Bel7402/5-FU [12]": {"system": "Bel7402/5-FU", "experiment": "Induction of apoptosis in human Bel7402/5-FU cells assessed as increase in apoptotic bodies incubated for 48 hrs by DAPI staining based fluorescence microscopic analysis", "format": "functional, cell-based", "procedure,_shortened": "(§2)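 Bel-7402/5-FU cells were seeded at 5 × 10⁵ per well and left 12 h, then exposed at three concentrations (1, 2, 5) for 48 h. Cells were washed three times in PBS and stained with DAPI for 10 min at room temperature. Nuclear morphology was scored by fluorescence microscopy.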"}, "Bel7402/5-FU [13]": {"system": "Bel7402/5-FU", "experiment": "Induction of apoptosis in human Bel7402/5-FU cells assessed as downregulation of Bcl-xl expression at 0.5 to 5 uM incubated for 24 hrs by Western blot analysis", "format": "functional, cell-based", "procedure,_shortened": "as §1"}, "Bel7402/5-FU [14]": {"system": "Bel7402/5-FU", "experiment": "Induction of apoptosis in human Bel7402/5-FU assessed as apoptotic cells at 5 uM incubated for 48 hrs by annexinV-FITC/propidium iodide staining based flow cytometry (reference value: 3.37 +/- 0.47 %)"}, "Bel7402/5-FU [15]": {"system": "Bel7402/5-FU", "experiment": "Induction of apoptosis in human Bel7402/5-FU assessed as late apoptotic cells at 1 uM incubated for 48 hrs by annexinV-FITC/propidium iodide staining based flow cytometry (reference value: 0.268 to 0.945 %)"}, "Bel7402/5-FU [16]": {"system": "Bel7402/5-FU", "experiment": "Induction of apoptosis in human Bel7402/5-FU assessed as apoptotic cells at 0.5 uM incubated for 48 hrs by annexinV-FITC/propidium iodide staining based flow cytometry (reference value: 3.37 +/- 0.47 %)"}, "Bel7402/5-FU [17]": {"system": "Bel7402/5-FU", "experiment": "Induction of apoptosis in human Bel7402/5-FU cells assessed as upregulation of Bim expression at 0.5 to 5 uM incubated for 24 hrs by Western blot analysis", "format": "functional, cell-based", "procedure,_shortened": "as §1"}, "Bel7402/5-FU [18]": {"system": "Bel7402/5-FU", "experiment": "Induction of apoptosis in human Bel7402/5-FU assessed as necrotic cells at 2.5 uM incubated for 48 hrs by annexinV-FITC/propidium iodide staining based flow cytometry (reference value: 0.024 to 0.157 %)"}, "Bel7402/5-FU [19]": {"system": "Bel7402/5-FU", "experiment": "Induction of apoptosis in human Bel7402/5-FU cells assessed as increase in irregular nuclear morphology incubated for 48 hrs by DAPI staining based fluorescence microscopic analysis", "format": "functional, cell-based", "procedure,_shortened": "as §2"}, "Bel7402/5-FU [20]": {"system": "Bel7402/5-FU", "experiment": "Induction of apoptosis in human Bel7402/5-FU assessed as viable cells at 2.5 uM incubated for 48 hrs by annexinV-FITC/propidium iodide staining based flow cytometry (reference value: 96.9 to 97.1 %)"}, "Bel7402/5-FU [21]": {"system": "Bel7402/5-FU", "experiment": "Induction of apoptosis in human Bel7402/5-FU assessed as late apoptotic cells at 5 uM incubated for 48 hrs by annexinV-FITC/propidium iodide staining based flow cytometry (reference value: 0.945 %)"}, "Bel7402/5-FU [22]": {"system": "Bel7402/5-FU", "experiment": "Induction of apoptosis in human Bel7402/5-FU assessed as necrotic cells at 1 uM incubated for 48 hrs by annexinV-FITC/propidium iodide staining based flow cytometry (reference value: 0.024 to 0.157 %)"}, "Bel7402/5-FU [23]": {"system": "Bel7402/5-FU", "experiment": "Down regulation of MDR1 expression in human Bel7402/5-FU cells incubated for 24 hrs by western blot analysis", "format": "functional, cell-based", "procedure,_shortened": "as §1"}}, "note": "Activity calls are given as the source filed them. The calls are words filed in the database; no cut-off is given here."}
{"smiles": "C=C1C(=O)O[C@H]2[C@H]1CC/C(COC(=O)Cn1cc(F)c(=O)n(Cc3ccc(C(F)(F)F)cc3)c1=O)=C\\CC[C@@]1(C)O[C@@H]21", "values": [{"measurement": "Activity", "setting": "Bel7402/5-FU [1]", "value": 3.5, "unit": "%"}, {"measurement": "Activity", "setting": "Bel7402/5-FU [2]", "value": "18.1 - 82.7%"}, {"measurement": "Activity", "setting": "Bel7402/5-FU [3]", "value": 7.75, "unit": "%"}, {"measurement": "Ratio IC50", "setting": "Bel7402/5-FU [4]", "value": 5.8}, {"measurement": "Activity", "setting": "Bel7402/5-FU [5]", "value": 14.43, "unit": "%"}, {"measurement": "IC50", "setting": "Bel-7402", "value": 2.25, "unit": "µM"}, {"measurement": "Activity", "setting": "Bel7402/5-FU [6]", "value": "Active"}, {"measurement": "selectivity ratio", "setting": "[7]", "value": 2.3}, {"measurement": "Activity", "setting": "Bel7402/5-FU [8]", "value": "Active"}, {"measurement": "viability at 1 µM", "setting": "Bel7402/5-FU [9]", "value": 94.3, "unit": "%"}, {"measurement": "IC50", "setting": "NIH3T3", "value": 5.2, "unit": "µM"}, {"measurement": "Activity", "setting": "Bel7402/5-FU [10]", "value": "Dose-dependent effect"}, {"measurement": "Activity", "setting": "Bel7402/5-FU [11]", "value": "Dose-dependent effect"}, {"measurement": "Activity", "setting": "Bel7402/5-FU [12]", "value": "Dose-dependent effect"}, {"measurement": "Activity", "setting": "Bel7402/5-FU [13]", "value": "Active"}, {"measurement": "Activity", "setting": "Bel7402/5-FU [14]", "value": 77.97, "unit": "%"}, {"measurement": "Activity", "setting": "Bel7402/5-FU [15]", "value": 0.909, "unit": "%"}, {"measurement": "Activity", "setting": "Bel7402/5-FU [16]", "value": 3.97, "unit": "%"}, {"measurement": "Activity", "setting": "Bel7402/5-FU [17]", "value": "Active"}, {"measurement": "Activity", "setting": "Bel7402/5-FU [18]", "value": 1.87, "unit": "%"}, {"measurement": "Activity", "setting": "Bel7402/5-FU [19]", "value": "Dose-dependent effect"}, {"measurement": "viability at 2.5 µM", "setting": "Bel7402/5-FU [20]", "value": 85.6, "unit": "%"}, {"measurement": "Activity", "setting": "Bel7402/5-FU [21]", "value": "19.5 - 46.1%"}, {"measurement": "Activity", "setting": "Bel7402/5-FU [22]", "value": 1.9, "unit": "%"}, {"measurement": "Activity", "setting": "Bel7402/5-FU [23]", "value": "Dose-dependent effect"}]}
